# Test results as given in ChEMBL document CHEMBL1140591, “Syntheses of novel myxopyronin B analogs as potential inhibitors of bacterial RNA polymerase” (Bioorg Med Chem Lett, 2007).
# How the values were obtained:
# Escherichia coli [1] = test: Inhibition of Escherichia coli DNA-dependent RNA polymerase at 10 uM by nucleotide coupled NADPH/pyrophosphate release assay
# Escherichia coli [2] = test: Antibacterial activity against Escherichia coli; assay type: functional
# Procedure, shortened: (§1)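 MIC determined by growth inhibition testing; the same test was also run against S. aureus.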
# CEM-SS = test: Cytotoxicity against human CEM-SS cells upto 40 uM after 3 days; assay type: cell-based; conditions: 72 h
# Procedure, shortened: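 CEM-SS T lymphocytes were incubated with compound for 3 days and then treated with XTT. The signal was read […] at 450 nm/650 nm, and CC50 was determined from the readings.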
# Staphylococcus aureus = test: Antibacterial activity against Staphylococcus aureus; assay type: functional
# [3] = Inhibition of Escherichia coli DNA-dependent RNA polymerase by nucleotide coupled NADPH/pyrophosphate release assay
# Procedure, shortened: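 In the pyrophosphate-release coupled assay, NADPH was monitored by fluorescence (emission ~440 nm) instead of absorbance at 340 nm. Some compounds were also tested by incorporation of radiolabeled nucleotide into RNA.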
# Escherichia coli [4] = test: Antibacterial activity against Escherichia coli Tol C mutant; assay type: functional; procedure, shortened: as §1
compound,measurement,setting,value
CCCCCCCCC(=O)c1c(O)cc(CCC/C=C/NC(=O)OC)oc1=O,inhibition,Escherichia coli [1],< 20%
same,MIC,Escherichia coli [2],> 64 µg/mL
same,Activity,CEM-SS,Non-toxic
same,MIC,Staphylococcus aureus,> 64 µg/mL
CCCC/C(C)=C/C=C(\C)C(=O)c1c(O)cc(CCC/C=C/NC(=O)OC)n(C)c1=O,IC50,[3],15 µM
same,MIC,Escherichia coli [2],> 64 µg/mL
same,Activity,CEM-SS,Non-toxic
same,MIC,Staphylococcus aureus,> 64 µg/mL
CCCC/C(C)=C/C=C(\C)C(=O)c1c(O)cc([C@H](C)CC/C=C/NC(=O)OC)oc1=O [MYXOPYRONIN B],IC50,[3],0.92 µM
same,MIC,Escherichia coli [2],> 64 µg/mL
same,Activity,CEM-SS,Non-toxic
same,MIC,Escherichia coli [4],2 µg/mL
same,MIC,Staphylococcus aureus,1 µg/mL
CCCC/C(C)=C/C=C(\C)C(=O)c1c(O)cc(C(C)CC/C=C/NC(=O)OC)n(C)c1=O (stereo not drawn),IC50,[3],20.5 µM
same,MIC,Escherichia coli [2],> 64 µg/mL
same,Activity,CEM-SS,Non-toxic
same,MIC,Staphylococcus aureus,> 64 µg/mL
CCCCCC(=O)c1c(O)cc(CCC/C=C/NC(=O)OC)oc1=O,inhibition,Escherichia coli [1],< 20%
same,MIC,Escherichia coli [2],> 64 µg/mL
same,Activity,CEM-SS,Non-toxic
same,MIC,Staphylococcus aureus,> 64 µg/mL
COC(=O)N/C=C/CCCc1cc(O)c(C(=O)/C(C)=C\c2ccco2)c(=O)o1,inhibition,Escherichia coli [1],< 20%
same,MIC,Escherichia coli [2],> 64 µg/mL
same,Activity,CEM-SS,Non-toxic
same,MIC,Staphylococcus aureus,> 64 µg/mL
CCCC/C(C)=C/C=C(\C)C(=O)c1c(O)cc(CCC/C=C/NC(=O)OC)oc1=O [DESMETHYL MYXOPYRONIN B],IC50,[3],0.34 µM
same,MIC,Escherichia coli [2],> 64 µg/mL
same,Activity,CEM-SS,Non-toxic
same,MIC,Escherichia coli [4],1 µg/mL
same,MIC,Staphylococcus aureus,4 µg/mL
COC(=O)N/C=C/CCCc1cc(O)c(C(=O)/C=C/c2ccc3[nH]ccc3c2)c(=O)o1,inhibition,Escherichia coli [1],< 20%
same,MIC,Escherichia coli [2],> 64 µg/mL
same,Activity,CEM-SS,Non-toxic
same,MIC,Staphylococcus aureus,> 64 µg/mL
CCCC/C(C)=C/C=C(\C)C(=O)c1ccc(C(C)CC/C=C/NC(=O)OC)cc1O (stereo not drawn),inhibition,Escherichia coli [1],38%
same,MIC,Escherichia coli [2],> 64 µg/mL
same,Activity,CEM-SS,Non-toxic
same,MIC,Staphylococcus aureus,> 64 µg/mL
COC(=O)N/C=C/CCC(C)c1cc(O)c(C(=O)NC/C=C(\C)CCC=C(C)C)c(=O)o1 (stereo not drawn),inhibition,Escherichia coli [1],< 20%
same,MIC,Escherichia coli [2],> 64 µg/mL
same,Activity,CEM-SS,Non-toxic
same,MIC,Escherichia coli [4],16 µg/mL
same,MIC,Staphylococcus aureus,> 64 µg/mL
